Assay: Toxicity liver stage against HepG2, at 10uM
Type: cell-based
Set-up: test concentration 10 uM, cell line HepG2-A16-CD81EGFP
Settings: human, HepG2-A16-CD81EGFP cells; read-out: INHIBITION
Outline: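 Uninfected HepG2-A16-CD81EGFP cells, 3 × 10^3 per well, 1536-well, plated on prespotted compound at 10 μM final, parasite-free screening media added to match infected plates; puromycin 10 μM positive, DMSO 0.5% negative; run in parallel with 48 h PbLuc assay at 37 °C, 5% CO2; viability by CellTiter-Glo luminescence, normalized to controls.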

SMILES	cytotoxicity at 10 µM [%]
COc1ccccc1C(O)Cn1cc(C(=O)NCC2CC2)nn1 (stereo not given)	-2.62
Cc1cnc(C(=O)N2CC[C@H]3[C@@H]2CCC(=O)N3c2cccnc2)cn1	-81.9
Cc1cccc(NC(=O)Cc2cnc3n(C)c(=O)[nH]c(=O)n23)c1	-5.17
COc1cccc(CC(=O)N2CCC3(CC2)OCCCC3O)c1OC (stereo not given)	-5.7
CCCn1cc(CNCC(c2ccc(C)s2)N2CCOCC2)cn1 (stereo not given)	-0.248
Fc1ccccc1Cc1noc(CN2CCC(C3CCCCC3)C2)n1 (stereo not given)	0.372
O=C(CCc1ccco1)Nc1cc(C(F)(F)F)c[nH]c1=O	13.9
CNC(=O)[C@@]12CCC3(CCN(S(C)(=O)=O)CC3)[C@@H]1CN(C(C)=O)C2	-2.07
O=C(NCCn1ccc(-c2ccccn2)n1)c1ccncc1	-20.7
CC(C)(C)C(=O)N1C[C@H](c2ccsc2)[C@H]2CN(Cc3cccs3)CC[C@H]21	12.7
CCc1noc(C)c1C(=O)N1CCCC1Cn1cccn1 (stereo not given)	-3.04
COCCC(=O)N1CCCCC1c1ccc(F)cc1 (stereo not given)	-41.3
O=C1CCCN1CC1CCCCN1C(=O)Nc1cccnc1 (stereo not given)	-0.123
CNc1nc2c(s1)C(c1ccc(Cl)cc1Cl)CC(=O)N2 (stereo not given)	7
CCCC(=O)N1CCN(c2cc(-n3cnc(C)c3C)nc(C)n2)CC1	-1.89
Cc1cnc2n(c1=O)C(CC(=O)NCc1ccco1)CS2 (stereo not given)	-5.52
Cn1cc(C(=O)N[C@H]2CN(Cc3nccs3)[C@@H]3CCCO[C@H]23)cn1	0.893
CCc1nc(C2CCCN2CC(=O)N2CCCc3ccccc32)no1 (stereo not given)	-25.2
CN1CCCCC1Cc1nc(Cc2cccc(F)c2)no1 (stereo not given)	-148
CC1c2ncc(CNC(=O)C3CC3)n2CCN1Cc1ccccn1 (stereo not given)	8.18
CC(=O)Nc1ccc(CNc2cccc(OCCF)c2)cc1	-5.35
Cc1ccc(CN(C)C(=O)NCC(C)(C)NS(C)(=O)=O)s1	-0.422

SMILES	cytotoxicity at 10 µM [%]
CN(C)C(=O)N1CC[C@@H](O)[C@@H]1Cc1ccccc1	3.14
CCN(Cc1ccco1)C(=O)Nc1cc(C(F)(F)F)c[nH]c1=O	-2.6
Nc1ccnc(N2CCC(CCc3ccccc3)(C(=O)O)CC2)n1	-3.65
CN1CCCC2(CCN(c3cccc(C(F)(F)F)n3)C2)C1=O (stereo not given)	7.87
C[C@]1(O)CN(Cc2ccc(C(=O)O)cc2)CC[C@@H]1Oc1cccc(F)c1	-6.66
Cc1nc(NC2CCCC2)cc(C2CCN2C(=O)c2ccccc2)n1 (stereo not given)	-6.31
CC(C)C(O)CNC(=O)Nc1cnn(C(C)C)c1 (stereo not given)	3.57
Cc1nn(C)c2cn(CC(=O)N3CCN(c4ccccn4)CC3)nc12	3.57
N#Cc1cc(Cl)ccc1N1CCN(C(=O)C2CCC2)CC1	10.1
CCC(=O)N1CCN(Cc2cc(-c3ccncc3)nn2C)CC1	4.24
O=C(NC1CCN(c2ccc(-c3ccccc3F)nn2)C1)c1cc[nH]n1 (stereo not given)	3.17
CC(C)n1ccnc1CN1CCOC(C)(C(=O)N2CCOCC2)C1 (stereo not given)	-8.58
Cc1nc[nH]c1C(=O)N1CCC2(CC1)CN(CCN(C)C)C(=O)O2	4.54
CC(CC(=O)NCCNS(C)(=O)=O)C1CCCCC1 (stereo not given)	6.43
CN(C)Cc1ccc(C2CCCCN2C(=O)c2cc(=O)[nH]c(=O)[nH]2)cc1 (stereo not given)	-3.95
CN1CCOC(CNC(=O)CCCOCCc2ccccc2)C1 (stereo not given)	-3.56
CC(C)(C)c1ccc2c(c1)CCN2C(=O)c1nc(=O)[nH][nH]1	-3.74
CC(C)CN1CC(C(=O)NCc2ccnc(-n3cccn3)c2)CC1=O (stereo not given)	-5.48
COc1ccc(C2CCCN2Cc2nc3c(cnn3C)c(=O)[nH]2)cc1 (stereo not given)	-9.77
O=C(Nc1cc(F)ccc1OCC1CCCO1)c1ccc(O)nc1 (stereo not given)	-2.91
CCC(=O)NCCNC(=O)c1nn(C)c(C)c1Cl	5.05
CCc1cnc(N2CCC3(CC2)CN(c2cccnc2)C(=O)CO3)nc1	7.18

SMILES	cytotoxicity at 10 µM [%]
OCC1CCN(c2ccc(NCc3ccsc3)nc2)CC1	8.94
Cc1nn(C)c(C)c1C1CCCN1CCCC#N (stereo not given)	-0.699
Cc1n[nH]c(C2CN(C(=O)Cn3ccccc3=O)CCO2)n1 (stereo not given)	5.75
COc1ccc(CNC(=O)N2CCOCC2C2CC2)c(C)c1 (stereo not given)	4.54
CNS(=O)(=O)CCn1cc(-c2cc3c(cc2OC)CCC3)nn1	-2.12
CS(=O)(=O)c1snnc1C1CCCN(Cc2ccncc2)C1 (stereo not given)	-11.5
COc1ccccc1Oc1ncccc1CNC(=O)CN1CCCC1=O	-4.72
CNC(=O)c1cc2c(nc1NCC(C)C)CCN(CC1CC1)CC2	-158
CCS(=O)(=O)N1CCC2(CN(Cc3ccc(C)o3)C2)C1	-109
CC(=O)N[C@@H]1CN(C(=O)Cc2coc3cc(C)ccc23)C[C@H]1O	5.84
CN(Cc1csc(-c2cccs2)n1)Cc1ncccc1C(=O)O	-11.5
Cc1nn(C)c2ncc(NC(=O)N(C)Cc3cnn(C)c3)cc12	-0.768
Cc1nsc(N2CCN(Cc3cccc(F)c3)CC2)n1	2.74
Cn1cc(CN2CC[C@H]3CO[C@H](CNc4ncccn4)[C@H]3C2)cn1	-15.6
CN(c1ccc(C#N)cn1)C1CCCN(Cc2noc(C3CC3)n2)C1 (stereo not given)	-17.2
COCC1CC2(CCN(c3ccccn3)CC2)CN1C(C)C (stereo not given)	-110
Cc1cccc2c1cnn2CCC(=O)NCc1csc(C2CC2)n1	4.22
O=C(Nc1cccnc1)[C@H]1CN(C2CCCC2)C[C@H]2OCC[C@@H]12	9.81
CCCC1CCCN(Cc2csc(-c3cnn(C)c3)n2)CC1 (stereo not given)	-1.47
CCn1cc(CN2CCCN(C(=O)CCc3cccs3)CC2)cn1	-6.99
CCC(C)CS(=O)(=O)NCCc1csc(N2CCCC2)n1 (stereo not given)	1.28
CC(=O)N1CCC(n2nccc2-c2cnc(N(C)CCO)nc2)CC1	5.47

SMILES	cytotoxicity at 10 µM [%]
CNc1nc(C(=O)N2CCn3nc(C(=O)OC)cc3C2)cs1	-8.61
O=C1CCC2(CCNCC2)CN1Cc1nnc2ccccn12	-0.949
Cc1nn(C)c(N(C)C)c1CNCc1ccc(C(=O)N(C)C)cc1	-9.55
CCCS(=O)(=O)NC(=O)c1ccc(CC)o1	-8.37
CC(C(N)=O)N(C)Cc1ccccc1C(F)(F)F (stereo not given)	-5.54
CC(C)c1nc(C2CCCN2c2ncc(C(N)=O)cc2Cl)no1 (stereo not given)	13.4
Cc1ccc(C2(O)CCN(C(=O)CCn3ccc(=O)[nH]c3=O)CC2)nc1	1.99
CS(=O)(=O)c1cccc(C(=O)N2CCCC(n3cccn3)C2)c1 (stereo not given)	-8.77
OCc1ccc(-c2nccn2CCc2nc3c(s2)CCCC3)o1	4.71
O=c1[nH]c(=O)n(CC(O)c2ccccc2Cl)cc1Cl (stereo not given)	9.71
O=C(CCc1cc(Br)cs1)NCCCn1ccnc1	1.08
Cc1nc(CN2CCN(c3ccc(Cl)cn3)CC2)no1	1.3
Cc1cc(C(=O)NCC(F)(F)F)c2c(C3CCNCC3)noc2n1	10.4
CN1CCO[C@H]2CN(S(=O)(=O)c3ccc(C#N)cc3)C[C@H]21	7.25
CCc1noc(CN(C)C(=O)COc2cc(Cl)cc(Cl)c2)n1	-0.966
Cc1cc(C)n(CC2CCN(CC(O)COc3ccccc3)CC2)n1 (stereo not given)	-5.58
c1cnc2c(c1)cc([C@@H]1CCCO1)n2CCN1CCOCC1	-19.7
C[C@H](N)Cn1nc(-c2cccs2)oc1=O	-1.94
O=C(NCC(F)(F)F)NC1CCCc2c1cnn2CCO (stereo not given)	4.44
O=C(NCc1ccco1)N1CCCCC1c1nc(-c2ccncc2)no1 (stereo not given)	-7.92
Cc1ccc(C(=O)N2CCN(Cc3ccsc3)CC2)n1C	0.914
O=C(CC1CCCO1)N1CCCN(c2cccnn2)CC1 (stereo not given)	-7.72

SMILES	cytotoxicity at 10 µM [%]
CN(CCCN1CCCC1)[C@@H]1c2ccccc2C2(CCNCC2)[C@H]1O	-3.99
Cc1nc(CN2C(=O)C[C@@H]3[C@@H]2CCN3Cc2cnn(C)c2)cs1	2.44
Cc1ccc(C(=O)N2CCN(C(=O)Nc3ccccn3)CC2)o1	2.14
Cn1nc(C2CCCN(Cc3ccc(F)cc3)C2)c2nccnc21 (stereo not given)	-24.8
CCc1nc2n(n1)CC(NCC(=O)Nc1ccc(Cl)cn1)CC2 (stereo not given)	-10.3
CC(NC(=O)c1cn(CCC2CCCCC2)nn1)c1cnn(C)c1 (stereo not given)	6.2
O=C(C[S+]([O-])Cc1ccc(Cl)cc1Cl)N1CCc2sccc2C1 (stereo not given)	2.13
O=C(Nc1cc(Cl)ccc1N1CCCCC1)c1ccccn1	-55
CS(=O)(=O)c1cccc(S(=O)(=O)NC(=O)CCC2CCCCC2)c1	0.848
Cc1ccsc1-c1cc(C(=O)O)cc(S(=O)(=O)NCc2ccccn2)c1	-63.8
CCOc1ccccc1NC(=O)Nc1cc(N2CCCC2)ncn1	-0.113
CCOc1c(F)cccc1C(=O)N(c1cccnc1)C(C)C	1.52
O=S(=O)(NCCc1nnc2ccccn12)c1cccnc1	1.9
CCC(CN1CCOCC1)n1cncc1-c1ccc2c(c1)CCCN2C (stereo not given)	8.9
O=C(c1cc(Cn2ccc3ccccc32)[nH]n1)N1CCOCC1	-1.01
CC(C)(C)c1cc(NC(=O)CN2CCc3cncnc3C2)on1	-8.78
O=C(CC1COCCN1)NCCc1noc(-c2ccccc2)n1 (stereo not given)	3.05
CCN1CCC(NC(=O)Cn2cc(C)c3ccccc32)CC1	-1.74
COc1nc2c(cc1C(=O)N1CCCCC1c1ccccn1)CCC2 (stereo not given)	-12.5
Cc1nnc2n1CC(CNc1cnc3ccccc3n1)CC2 (stereo not given)	-41.5
Cc1ccsc1-c1nc(CN(C)Cc2noc(C(C)C)n2)c(C)o1	-5.85
O=C1NCC2(CCCN(C(=O)Cn3nc4ccccc4n3)CC2)O1 (stereo not given)	-3.45

From ChEMBL document CHEMBL4513216, “Probing the Open Global Health Chemical Diversity Library for Multistage-Active Starting Points for Next-Generation Antimalarials” (ACS Infect Dis, 2020)
